# Apaf1 activ: activates human Apaf-1 apoptosome; 0.31% of 330,000 active; Apaf-1 apoptosome caspase-3 activation, DEVD-Rh110 fluorescence; active compounds read low; activity change, negative = activation, % at 20 µM; O14727;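 active = activity change at or below -40% at 20 µM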
#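 Material: reconstituted apoptosome of Apaf-1, cytochrome c, caspase-9, procaspase-3; times: 30 min preincubation, 50 min reaction, room temperature; measured by: fluorescence, 540 nm emission, 480 nm excitation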
# Rh110 interf act: Rh110 signal interference in Apaf-1 activator counter-screen; shares compounds with Apaf1 activ; Rh110 fluorescence interference, quenched caspase reaction, Ex480/Em540; fluorescence interference (activity change), % at 20 µM, hits read low; 980 tested, under 10 active; AID 504616;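 active = mean activity change at or below -40% when tested at 20 µM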
# Apaf-1 act conf: Apaf-1 (human) activation, single-dose confirmed; shares compounds with Apaf1 activ; reconstituted apoptosome caspase-3 activity, DEVD-Rh110 fluorescence; active compounds read low; activity change, negative = activation, % at 20 µM; 5% of 980 active;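 active = mean activity change at or below -40%, meaning activation of 40% or more, at 20 µM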
# A number is an active result; n = inactive; x = no result given. Not all results are given here.
SMILES,Apaf1 activ,Rh110 interf act,Apaf-1 act conf
Cc1[nH]n(-c2ccccc2)c(=O)c1/C=N/N(C)c1ccccc1,n,x,x
c1ccc2c(C[C@@H]3CNCCN3CC3CCCCC3)cccc2c1,n,x,x
CCCCCc1cc(=O)oc2c(C(CCN(CC)CC)c3ccc(OC)cc3)c(OC)cc(OC)c12 (stereo not drawn),n,x,x
O=C(NCCC(=O)N1CCN(c2cccc(Cl)c2)CC1)c1ccc(Br)cc1,n,x,x
COc1cccc(-c2cc(C(=O)N3CCN(c4ccc(F)cc4)CC3)no2)c1,-69.0,n,n
CC(/C=N/NC(=O)Cc1cc(=O)[nH][nH]1)=C\c1ccccc1,n,x,x
CCCCNC(=O)C(C1CCCCC1)N(CCN(C)C)C(=O)CCCN1C(=O)NC(c2ccc(-c3ccccc3)cc2)C(C(=O)OCc2ccccc2)=C1C (stereo not drawn),n,x,x
O=C(/C=C/c1ccc(O)c(O)c1)O[C@@H]1C[C@](O)(C(=O)O)C[C@@H](O)[C@H]1O,n,x,x
CCOC(=O)N1CCN(C2=C(NS(=O)(=O)c3ccc(NC(C)=O)cc3)C(=O)c3ccccc3C2=O)CC1,n,x,x
CC(=O)[C@@H]1[C@@H]2C(=O)N(C3CCCCC3)C(=O)[C@@H]2C2c3ccccc3C=CN21 (stereo partly drawn),n,x,x
CC1(C)Cc2c(sc(NC(=O)COc3cccc4ccccc34)c2C#N)C(C)(C)N1,n,x,x
CN(C)C(=O)c1ccc(NC(=O)COc2cccc(Oc3ccccc3)c2)cc1,n,x,x
Cc1ccc(C(=O)NC(=S)NNC(=O)c2cccc([N+](=O)[O-])c2)cc1,-116,n,n
Cc1c(/C=N/Nc2nc3ccccc3[nH]2)c2ccccc2n1C,n,x,x
COc1ccc(CC(=O)N(C)CC(=O)Nc2ccccc2Cl)cc1S(=O)(=O)N1CCOCC1,n,x,x
CC1(C(=O)NCc2ccccn2)C=CCN1C(=O)c1ccccc1 (stereo not drawn),-273,n,n
CCN(CC)c1ccc(/C=C2/C(=O)N(c3ccc([N+](=O)[O-])cc3)N=C2N2CCOCC2)cc1,n,x,x
Cc1c(N=Cc2cc3c(cc2[N+](=O)[O-])OCO3)cccc1[N+](=O)[O-],n,x,x
CC(OC(=O)c1cc(O)c2ccccc2c1O)C(=O)Nc1ccc(C(N)=O)cc1 (stereo not drawn),n,x,x
COc1ccccc1C(CNC(=O)CNC(=O)c1ccccc1Cl)N1CCCC1 (stereo not drawn),n,x,x
CN(CCO)c1cc(Sc2nc3ccccc3s2)c2nonc2c1[N+](=O)[O-],n,x,x
Oc1ccc(Br)cc1-c1nc2cnccn2c1NC1CCCC1,-566,n,n
CC(C)OCCCNC1=C(Cl)C(=O)c2ccccc2C1=O,n,x,x
O=C(N/N=C/c1ccccc1O)C1(O)c2ccccc2-c2ccccc21,-59,n,n
COc1ccc(NC(=S)N2CCC(C(=O)c3ccc(C)cc3)CC2)cc1,-103,n,n
SMILES,Apaf1 activ,Rh110 interf act,Apaf-1 act conf
CN1CCN(c2ccc(NC(=O)c3ccc(-c4ccc(Br)cc4)o3)cc2)CC1,n,x,x
CCCC(C(=O)NC(C)(C)C)N(Cc1ccc(F)cc1)C(=O)c1snc(C(N)=O)c1N (stereo not drawn),-108,n,n
Cc1sc2ncnc(N3CCC(C(=O)Nc4ccc(Cl)c(Cl)c4)CC3)c2c1C,n,x,x
CN(C)c1cc(N/N=C/c2ccccc2C(F)(F)F)nc(N(C)C)n1,n,x,x
Cc1nn(-c2ccccc2)c2c1C(c1ccccc1)C(C#N)=C(N)O2 (stereo not drawn),n,x,x
Cc1cc(C)nc(/N=c2/ssnc2Cl)c1,n,x,x
Cc1cccnc1NC(=O)c1ccc(OCC2CCCO2)cc1 (stereo not drawn),n,x,x
CN(Cc1cnc2nc(N)nc(N)c2n1)c1ccc(C(=O)N[C@@H](CCC(=O)O)C(=O)O)cc1,n,x,x
CCCCCCCCCCCCOC(=O)C[N+](C)(C)C,n,x,x
Cc1cc(C)cc(NC(=O)C2C3C=CC4(O3)C2C(=O)N(CCCN2CCCCC2)C4C(=O)NC2CCCCC2)c1 (stereo not drawn),-325,n,n
Nc1cc(S(=O)(=O)O)cc([N+](=O)[O-])c1O,-110,n,n
CC(C(O)c1ccc(O)cc1)N1CCC(Cc2ccccc2)CC1 (stereo not drawn),n,x,x
COc1ccc(C2=NO[C@@H]3[C@@H]4C[C@@H]([C@H]5C(=O)N(C)C(=O)[C@@H]45)[C@H]23)c(OC)c1,-63,n,n
O=C1c2ccccc2-c2onc3ccc(NCc4ccco4)c1c23,n,x,x
C#CCOCCOCCOCCNc1nc(N2CCN(C(=O)[C@H](CCCCN)n3cc(CN)nn3)CC2)nc(N2CCN(C(=O)[C@H](CCCCN)n3cc([C@@H](N)[C@H](C)CC)nn3)CC2)n1,n,x,x
CCOCCCNc1nc2nc3ccc(C)cn3c(=O)c2cc1C(=O)NCC1CCCO1 (stereo not drawn),-69,n,n
CCOc1ccc(OCC(=O)OCn2c(SC)nnc(C)c2=O)cc1,-76,n,n
COc1ccc(CC(=O)Nc2ccc(S(=O)(=O)Nc3onc(C)c3C)cc2)cc1OC,-91,n,n
COc1ccc(Cn2c(N)c(C#N)c3nc4ccccc4nc32)cc1,n,x,x
COc1ccc(OCc2cc(C(=O)N3CCSCC3)no2)c(Cl)c1,-153,n,n
Oc1cccc(C=NCc2ccccc2)c1O,n,x,x

# Screening results as filed in PubChem BioAssay.
